Data taken from ChEMBL document CHEMBL4406845, “Synthesis of benzotriazoles derivatives and their dual potential as α-amylase and α-glucosidase inhibitors in vitro: Structure-activity relationship, molecular docking, and kinetic studies” (Eur J Med Chem, 2019).

How the values were obtained:
Alpha amylase = target: T1, Alpha amylase (Homo sapiens, UniProt P0DUB6); assay: Inhibition of alpha-amylase (unknown origin) using starch as substrate preincubated for 10 mins followed by substrate addition and measured after 10 mins by dinitrosalicylic acid reagent based assay
T1 sequence (P0DUB6 whole entry): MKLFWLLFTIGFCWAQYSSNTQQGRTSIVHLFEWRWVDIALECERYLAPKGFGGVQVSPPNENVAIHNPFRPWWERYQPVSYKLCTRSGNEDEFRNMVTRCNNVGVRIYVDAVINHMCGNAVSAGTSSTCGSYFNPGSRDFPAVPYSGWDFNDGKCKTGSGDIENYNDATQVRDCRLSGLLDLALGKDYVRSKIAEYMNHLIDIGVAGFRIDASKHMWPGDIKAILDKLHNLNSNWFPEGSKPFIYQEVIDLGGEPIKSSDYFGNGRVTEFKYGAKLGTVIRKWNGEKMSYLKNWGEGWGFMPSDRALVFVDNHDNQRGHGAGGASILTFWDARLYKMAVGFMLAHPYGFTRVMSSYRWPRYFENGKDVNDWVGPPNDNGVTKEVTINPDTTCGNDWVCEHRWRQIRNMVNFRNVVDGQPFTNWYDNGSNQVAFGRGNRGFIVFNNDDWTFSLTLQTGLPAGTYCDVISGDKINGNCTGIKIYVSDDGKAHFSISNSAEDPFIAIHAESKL

Alpha glucosidase = Alpha glucosidase (Homo sapiens, UniProt O43451+P10253+P14410+Q2M2H8); assay: Inhibition of alpha-glucosidase (unknown origin); assay type: protein assay
[1] = tested on: O=C(c1ccc(F)cc1)n1nnc2ccccc21; assay: (§1) Competitive inhibition of alpha-amylase (unknown origin) assessed as substrate Km using p-nitrophenyl-R-D-maltoside as substrate incubated for 30 mins by ELISA-based Lineweaver-burk plot analysis; settings: Homo sapiens
Summary of the method: (§2)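 Kinetics: inhibitor at 0.0625, 0.125, 0.3 and 0.4 mM crossed with p-nitrophenyl-R-D-maltoside at 0.1, 0.2, 0.4, 0.8 and 1.0 mM. Enzyme dissolved in deionized water, 0.2 mg/mL per well. PIPES buffer, pH 7.0, 30 min at 25 °C. Absorbance read on a plate reader. Vmax, Km, AICc and R² obtained by enzyme-kinetic graph fitting.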

[2] = tested on: O=C(c1cccc(Cl)c1)n1nnc2cc(Cl)c(Cl)cc21; assay: as §1; settings: Homo sapiens; summary of the method: as §2
[3] = tested on: O=C(Cn1nnc2ccccc21)c1cccc(Br)c1; assay: as §1; settings: Homo sapiens; summary of the method: as §2
[4] = tested on: COc1ccc(C(=O)Cn2nnc3cc(C)c(C)cc32)cc1; assay: as §1; settings: Homo sapiens; summary of the method: as §2
[5] = tested on: COc1ccc(C(=O)n2nnc3ccccc32)cc1; assay: as §1; settings: Homo sapiens; summary of the method: as §2
[6] = tested on: O=C(c1ccc([N+](=O)[O-])cc1)n1nnc2ccccc21; assay: as §1; settings: Homo sapiens; summary of the method: as §2
[7] = tested on: Cc1cc2nnn(CC(=O)c3ccc(Cl)cc3)c2cc1C; assay: as §1; settings: Homo sapiens; summary of the method: as §2
[8] = tested on: O=C(Cn1nnc2ccccc21)c1ccc(Cl)cc1; assay: as §1; settings: Homo sapiens; summary of the method: as §2
[9] = tested on: Cc1cc2nnn(CC(=O)c3ccc(Cl)c(Cl)c3)c2cc1C; assay: as §1; settings: Homo sapiens; summary of the method: as §2
[10] = tested on: O=C(c1ccc(F)cc1)n1nnc2ccccc21; assay: (§3) Competitive inhibition of alpha-amylase (unknown origin) assessed as substrate Vmax using p-nitrophenyl-R-D-maltoside as substrate incubated for 30 mins by ELISA-based Lineweaver-burk plot analysis; settings: Homo sapiens; summary of the method: as §2
[11] = tested on: O=C(c1cccc(Cl)c1)n1nnc2cc(Cl)c(Cl)cc21; assay: as §3; settings: Homo sapiens; summary of the method: as §2
[12] = tested on: O=C(Cn1nnc2ccccc21)c1cccc(Br)c1; assay: as §3; settings: Homo sapiens; summary of the method: as §2
[13] = tested on: COc1ccc(C(=O)Cn2nnc3cc(C)c(C)cc32)cc1; assay: as §3; settings: Homo sapiens; summary of the method: as §2
[14] = tested on: COc1ccc(C(=O)n2nnc3ccccc32)cc1; assay: as §3; settings: Homo sapiens; summary of the method: as §2
[15] = tested on: O=C(c1ccc([N+](=O)[O-])cc1)n1nnc2ccccc21; assay: as §3; settings: Homo sapiens; summary of the method: as §2
[16] = tested on: Cc1cc2nnn(CC(=O)c3ccc(Cl)cc3)c2cc1C; assay: as §3; settings: Homo sapiens; summary of the method: as §2
[17] = tested on: O=C(Cn1nnc2ccccc21)c1ccc(Cl)cc1; assay: as §3; settings: Homo sapiens; summary of the method: as §2
[18] = tested on: Cc1cc2nnn(CC(=O)c3ccc(Cl)c(Cl)c3)c2cc1C; assay: as §3; settings: Homo sapiens; summary of the method: as §2
[19] = tested on: CCCCOc1ccc(C(=O)n2nnc3ccccc32)cc1; assay: (§4) Non-competitive inhibition of alpha-glucosidase (unknown origin) assessed as substrate Vmax using p-nitrophenyl-R-D-maltoside as substrate incubated for 30 mins at 1 min interval by ELISA-based Lineweaver-burk plot analysis; assay type: protein assay; settings: Homo sapiens
[20] = tested on: Cc1cc2nnn(C(=O)c3ccccc3)c2cc1C; assay: as §4; assay type: protein assay; settings: Homo sapiens
[21] = tested on: O=C(Cn1nnc2ccccc21)c1ccccc1O; assay: as §4; assay type: protein assay; settings: Homo sapiens
[22] = tested on: O=C(c1cccc(Cl)c1)n1nnc2cc(Cl)c(Cl)cc21; assay: as §4; assay type: protein assay; settings: Homo sapiens
[23] = tested on: COc1ccc(C(=O)Cn2nnc3cc(C)c(C)cc32)cc1; assay: as §4; assay type: protein assay; settings: Homo sapiens
[24] = tested on: Cc1ccc(C(=O)n2nnc3cc(Cl)c(Cl)cc32)cc1C; assay: as §4; assay type: protein assay; settings: Homo sapiens
[25] = tested on: O=C(c1ccc(Br)cc1)n1nnc2ccccc21; assay: as §4; assay type: protein assay; settings: Homo sapiens
[26] = tested on: O=C(Cn1nnc2ccccc21)c1cccc([N+](=O)[O-])c1; assay: as §4; assay type: protein assay; settings: Homo sapiens
[27] = tested on: Cc1cc(C(=O)n2nnc3ccccc32)cc(C)c1C; assay: as §4; assay type: protein assay; settings: Homo sapiens
[28] = tested on: CCCCOc1ccc(C(=O)n2nnc3ccccc32)cc1; assay: (§5) Non-competitive inhibition of alpha-glucosidase (unknown origin) assessed as substrate Km using p-nitrophenyl-R-D-maltoside as substrate incubated for 30 mins at 1 min interval by ELISA-based Lineweaver-burk plot analysis; assay type: protein assay; settings: Homo sapiens
[29] = tested on: Cc1cc2nnn(C(=O)c3ccccc3)c2cc1C; assay: as §5; assay type: protein assay; settings: Homo sapiens
[30] = tested on: O=C(Cn1nnc2ccccc21)c1ccccc1O; assay: as §5; assay type: protein assay; settings: Homo sapiens
[31] = tested on: O=C(c1cccc(Cl)c1)n1nnc2cc(Cl)c(Cl)cc21; assay: as §5; assay type: protein assay; settings: Homo sapiens
[32] = tested on: COc1ccc(C(=O)Cn2nnc3cc(C)c(C)cc32)cc1; assay: as §5; assay type: protein assay; settings: Homo sapiens
[33] = tested on: Cc1ccc(C(=O)n2nnc3cc(Cl)c(Cl)cc32)cc1C; assay: as §5; assay type: protein assay; settings: Homo sapiens
[34] = tested on: O=C(c1ccc(Br)cc1)n1nnc2ccccc21; assay: as §5; assay type: protein assay; settings: Homo sapiens
[35] = tested on: O=C(Cn1nnc2ccccc21)c1cccc([N+](=O)[O-])c1; assay: as §5; assay type: protein assay; settings: Homo sapiens
[36] = tested on: Cc1cc(C(=O)n2nnc3ccccc32)cc(C)c1C; assay: as §5; assay type: protein assay; settings: Homo sapiens

Cc1ccc(C(=O)Cn2nnc3ccccc32)cc1
IC50 (Alpha amylase): 4.56 µM | IC50 (Alpha glucosidase): 4.78 µM

Nc1cc(C(=O)n2nnc3ccccc32)ccc1Cl
IC50 (Alpha amylase): 4.28 µM | IC50 (Alpha glucosidase): 4.32 µM

O=C(Cn1nnc2ccccc21)c1ccc(Cl)cc1
IC50 (Alpha amylase): 2.41 µM | IC50 (Alpha glucosidase): 2.5 µM

Cc1ccc(C(=O)n2nnc3ccccc32)cc1C
IC50 (Alpha amylase): 4.73 µM | IC50 (Alpha glucosidase): 4.8 µM

O=C(c1ccc(F)c(F)c1Cl)n1nnc2ccccc21
IC50 (Alpha amylase): 5.72 µM | IC50 (Alpha glucosidase): 5.63 µM

O=C(Cn1nnc2ccccc21)c1ccc(-c2ccccc2)cc1
IC50 (Alpha amylase): 4.92 µM | IC50 (Alpha glucosidase): 4.98 µM

O=C(c1ccccc1)n1nnc2ccccc21
IC50 (Alpha amylase): 5.38 µM | IC50 (Alpha glucosidase): 5.29 µM

CCCCOc1ccc(C(=O)n2nnc3ccccc32)cc1
IC50 (Alpha amylase): 5.4 µM | IC50 (Alpha glucosidase): 5.6 µM

Cc1cc2nnn(CC(=O)c3ccc(Cl)cc3)c2cc1C
IC50 (Alpha amylase): 2.12 µM | IC50 (Alpha glucosidase): 2.21 µM

O=C(Cn1nnc2ccccc21)c1ccccc1
IC50 (Alpha amylase): 4.89 µM | IC50 (Alpha glucosidase): 4.91 µM

Cc1cc(C(=O)n2nnc3ccccc32)ccc1[N+](=O)[O-]
IC50 (Alpha amylase): 4.08 µM | IC50 (Alpha glucosidase): 4.1 µM

COc1ccccc1C(=O)n1nnc2ccccc21
IC50 (Alpha amylase): 4.77 µM | IC50 (Alpha glucosidase): 4.79 µM

COc1ccc(C(=O)n2nnc3ccccc32)cc1
IC50 (Alpha amylase): 2.98 µM | IC50 (Alpha glucosidase): 2.99 µM

O=C(c1cccc(Cl)c1)n1nnc2cc(Cl)c(Cl)cc21
IC50 (Alpha amylase): 2.99 µM | IC50 (Alpha glucosidase): 3 µM

O=C(Cn1nnc2ccccc21)c1cccc([N+](=O)[O-])c1
IC50 (Alpha amylase): 4.02 µM | IC50 (Alpha glucosidase): 4 µM

Cc1cc2nnn(CC(=O)c3ccc(Cl)c(Cl)c3)c2cc1C
IC50 (Alpha amylase): 2 µM | IC50 (Alpha glucosidase): 2.04 µM

O=C(Cn1nnc2ccccc21)c1cccc(Br)c1
IC50 (Alpha amylase): 4.35 µM | IC50 (Alpha glucosidase): 4.41 µM

O=C(c1ccc([N+](=O)[O-])cc1)n1nnc2ccccc21
IC50 (Alpha amylase): 2.92 µM | IC50 (Alpha glucosidase): 2.97 µM

O=C(Cn1nnc2ccccc21)c1ccccc1O
IC50 (Alpha amylase): 4.9 µM | IC50 (Alpha glucosidase): 4.87 µM

Cc1cc2nnn(CC(=O)c3ccccc3)c2cc1C
IC50 (Alpha amylase): 3.53 µM | IC50 (Alpha glucosidase): 3.41 µM

COc1ccc(C(=O)Cn2nnc3ccccc32)cc1
IC50 (Alpha amylase): 4.42 µM | IC50 (Alpha glucosidase): 4.5 µM

O=C(c1ccccc1)n1nnc2cc(Cl)c(Cl)cc21
IC50 (Alpha amylase): 3.66 µM | IC50 (Alpha glucosidase): 3.7 µM

Cc1cccc(C(=O)n2nnc3ccccc32)c1
IC50 (Alpha amylase): 4.3 µM | IC50 (Alpha glucosidase): 4.42 µM

Alpha amylase (Homo sapiens) (from UniProt P0DUB6)
Km [1]: 190 µM | Km [2]: 200 µM | Km [3]: 210 µM | Km [4]: 200 µM | Km [5]: 210 µM | Km [6]: 200 µM | Km [7]: 180 µM | Km [8]: 200 µM | Km [9]: 240 µM | Vmax [10]: 522 µM/min | Vmax [11]: 514 µM/min | Vmax [12]: 512 µM/min | Vmax [13]: 505 µM/min | Vmax [14]: 554 µM/min | Vmax [15]: 512 µM/min | Vmax [16]: 514 µM/min | Vmax [17]: 527 µM/min | Vmax [18]: 593 µM/min

O=C(Cn1nnc2ccccc21)c1ccc(Br)cc1
IC50 (Alpha amylase): 2.76 to 4.35 µM | IC50 (Alpha glucosidase): 2.79 to 4.41 µM

O=C(c1c(F)cccc1F)n1nnc2ccccc21
IC50 (Alpha amylase): 5 µM | IC50 (Alpha glucosidase): 5.23 µM

Alpha glucosidase (Homo sapiens) (from UniProt O43451+P10253+P14410+Q2M2H8)
Vmax [19]: 621 µM/min | Vmax [20]: 602 µM/min | Vmax [21]: 601 µM/min | Vmax [22]: 620 µM/min | Vmax [23]: 620 µM/min | Vmax [24]: 620 µM/min | Vmax [25]: 612 µM/min | Vmax [26]: 618 µM/min | Vmax [27]: 612 µM/min | Km [28]: 240 µM | Km [29]: 200 µM | Km [30]: 250 µM | Km [31]: 250 µM | Km [32]: 210 µM | Km [33]: 240 µM | Km [34]: 200 µM | Km [35]: 260 µM | Km [36]: 200 µM

O=C(Cn1nnc2ccccc21)c1ccc(Cl)c(Cl)c1
IC50 (Alpha amylase): 3.89 µM | IC50 (Alpha glucosidase): 3.9 µM

O=C(c1ccc(Br)cc1)n1nnc2ccccc21
IC50 (Alpha amylase): 3.13 µM | IC50 (Alpha glucosidase): 3.2 µM

O=C(Cn1nnc2ccccc21)c1cccc(Cl)c1Cl
IC50 (Alpha amylase): 3.51 µM | IC50 (Alpha glucosidase): 3.47 µM

Cc1ccc(C(=O)n2nnc3cc(Cl)c(Cl)cc32)cc1C
IC50 (Alpha amylase): 3.66 µM | IC50 (Alpha glucosidase): 3.82 µM

O=C(c1ccc(F)cc1)n1nnc2ccccc21
IC50 (Alpha amylase): 2.8 µM | IC50 (Alpha glucosidase): 2.82 µM

Cc1cc2nnn(C(=O)c3ccccc3)c2cc1C
IC50 (Alpha amylase): 3.32 µM | IC50 (Alpha glucosidase): 3.4 µM

Cc1cc(C(=O)n2nnc3ccccc32)cc(C)c1C
IC50 (Alpha amylase): 4.12 µM | IC50 (Alpha glucosidase): 4.23 µM

COc1ccc(C(=O)Cn2nnc3cc(C)c(C)cc32)cc1
IC50 (Alpha amylase): 2.51 µM | IC50 (Alpha glucosidase): 2.6 µM

Cc1cc2nnn(CC(=O)c3ccccc3O)c2cc1C
IC50 (Alpha amylase): 3.21 µM | IC50 (Alpha glucosidase): 3.3 µM
